Data as given in ChEMBL document CHEMBL3593155, “Synthesis and evaluation of N-analogs of 1,2-diarylethane as Helicobacter pylori urease inhibitors” (Bioorg Med Chem, 2015).

Columns and labels:
[1] = target: T1, Urease subunit alpha/Urease subunit beta (Helicobacter pylori (strain ATCC 700392 / 26695) (Campylobacterpylori)) (UniProt P69996+P14916); assay: Potency index, ratio of AHA IC50 to compound IC50 for urease isolated from Helicobacter pylori ATCC 4350; conditions: Helicobacter pylori ATCC 43504
[2] = target: T1, Urease subunit alpha/Urease subunit beta (Helicobacter pylori (strain ATCC 700392 / 26695) (Campylobacterpylori)); assay: Potency index, ratio of AHA IC50 to compound IC50 for urease in Helicobacter pylori ATCC 43504
[3] = target: T2, Urease subunit alpha/Urease subunit beta (Helicobacter pylori (strain ATCC 700392 / 26695) (Campylobacterpylori), UniProt P69996); assay: Inhibition of urease in Helicobacter pylori ATCC 43504 assessed as ammonia production incubated for 1.5 hrs prior to testing by indophenol method
In short: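 Washed cells were sonicated 60 s in water with protease inhibitors. The supernatant was desalted on Sephadex G-25 and stored with equal-volume glycerol at 4 °C. Enzyme was preincubated with compound 1.5 h at room temperature.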

[4] = target: T2, Urease subunit alpha/Urease subunit beta; assay: Inhibition of urease isolated from Helicobacter pylori ATCC 43504 assessed as ammonia production incubated for 1.5 hrs prior to testing by indophenol method
In short: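 Washed cells were sonicated in water with protease inhibitors, and the supernatant was desalted on Sephadex G-25. This crude urease, mixed with an equal volume of glycerol, was pre-incubated with test compound for 1.5 h at room temperature.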

T2 sequence (P69996 whole entry): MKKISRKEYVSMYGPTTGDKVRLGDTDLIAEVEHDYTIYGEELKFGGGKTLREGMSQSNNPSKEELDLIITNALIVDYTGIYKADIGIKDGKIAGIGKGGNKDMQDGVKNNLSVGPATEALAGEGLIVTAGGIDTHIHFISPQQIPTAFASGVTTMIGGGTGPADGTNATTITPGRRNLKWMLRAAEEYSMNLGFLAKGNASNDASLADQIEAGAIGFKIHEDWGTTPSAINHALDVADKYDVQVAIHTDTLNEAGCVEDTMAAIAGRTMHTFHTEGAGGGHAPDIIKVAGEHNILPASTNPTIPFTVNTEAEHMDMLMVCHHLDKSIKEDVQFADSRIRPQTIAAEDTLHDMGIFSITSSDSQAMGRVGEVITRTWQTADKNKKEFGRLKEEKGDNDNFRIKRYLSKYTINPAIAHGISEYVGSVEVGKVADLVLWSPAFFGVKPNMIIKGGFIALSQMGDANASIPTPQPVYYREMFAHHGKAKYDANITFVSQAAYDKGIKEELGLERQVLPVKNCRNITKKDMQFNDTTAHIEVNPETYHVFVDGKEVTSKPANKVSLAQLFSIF
T2 sequence (P14916 whole entry, further chain): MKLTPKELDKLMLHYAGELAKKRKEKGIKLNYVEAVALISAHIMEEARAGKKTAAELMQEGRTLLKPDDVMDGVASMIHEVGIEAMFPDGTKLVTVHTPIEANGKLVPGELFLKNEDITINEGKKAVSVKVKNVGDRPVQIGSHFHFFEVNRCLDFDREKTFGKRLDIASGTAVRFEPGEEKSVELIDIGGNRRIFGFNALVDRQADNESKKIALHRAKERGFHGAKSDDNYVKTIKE
T1 sequence (P14916 whole entry, looked up): as the sequence (P14916 whole entry, further chain) above
T1 sequence (P69996 whole entry, looked up): as the sequence (P69996 whole entry) above

SMILES: O=[N+]([O-])c1ccc(NCc2ccc(O)c(O)c2)cc1
- Ratio IC50 [1]: 29
- Ratio IC50 [2]: 54
- IC50 [3]: 1.92 µM
- IC50 [4]: 0.62 µM

SMILES: O=[N+]([O-])c1cccc(CNc2cccc(Cl)c2)c1
- IC50 [4]: 410 µM

SMILES: COc1ccc(NCc2ccc(N(C)C)cc2)cc1
- IC50 [4]: > 500 µM

SMILES: O=[N+]([O-])c1ccc(NCc2ccc(Cl)cc2)cc1
- IC50 [3]: 83.8 µM
- IC50 [4]: 19.5 µM

SMILES: COc1ccc(NCc2ccc(Cl)cc2)cc1
- IC50 [4]: > 500 µM

SMILES: COc1ccc(CNc2cccc([N+](=O)[O-])c2)cc1OC
- IC50 [4]: 50.4 µM

SMILES: O=[N+]([O-])c1cccc(NCc2ccc(O)c(O)c2)c1
- IC50 [3]: 9.52 µM
- IC50 [4]: 2.33 µM

SMILES: O=[N+]([O-])c1ccc(NCc2ccc(O)cc2)cc1
- IC50 [3]: 28.1 µM
- IC50 [4]: 8.26 µM

SMILES: COc1ccc(NCc2cccc([N+](=O)[O-])c2)cc1
- IC50 [4]: 319 µM

SMILES: O=[N+]([O-])c1ccccc1NCc1ccc(O)c(O)c1
- IC50 [4]: 45.1 µM

SMILES: O=[N+]([O-])c1ccc(CNc2cccc([N+](=O)[O-])c2)cc1
- IC50 [4]: 64.9 µM

SMILES: O=[N+]([O-])c1ccccc1CNc1ccc(Cl)cc1
- IC50 [4]: 239 µM

SMILES: CN(C)c1ccc(CNc2cccc([N+](=O)[O-])c2)cc1
- IC50 [3]: 72.4 µM
- IC50 [4]: 16.8 µM

SMILES: O=[N+]([O-])c1ccc(CNc2ccc([N+](=O)[O-])cc2)cc1
- IC50 [3]: 126 µM
- IC50 [4]: 26.3 µM

SMILES: Clc1ccc(NCc2ccc3c(c2)OCO3)cc1
- IC50 [4]: > 500 µM

SMILES: CC(=O)NO [ACETOHYDROXAMIC ACID]
- IC50 [3]: 105 µM
- IC50 [4]: 18.4 µM

SMILES: O=[N+]([O-])c1cccc(NCc2ccc(Cl)cc2)c1
- IC50 [4]: 57.5 µM

SMILES: CN(C)c1ccc(CNc2ccc(Cl)cc2)cc1
- IC50 [4]: > 500 µM

SMILES: COc1ccc(CNc2ccc(Cl)cc2)cc1OC
- IC50 [4]: > 500 µM

SMILES: O=[N+]([O-])c1cccc(CNc2cccc([N+](=O)[O-])c2)c1
- IC50 [4]: 85 µM

SMILES: O=[N+]([O-])c1ccc(CNc2cccc(Cl)c2)cc1
- IC50 [4]: 236 µM
